The values that follow come from ChEMBL document CHEMBL1154421, “In vitro suppression of K65R reverse transcriptase-mediated tenofovir- and adefovir-5'-diphosphate resistance conferred by the boranophosphonate derivatives” (Antimicrob Agents Chemother, 2007).

Structures are written as SMILES. pIC50, pKd: −log10 of the molar value.

For experiment [1], the target named is Human immunodeficiency virus type 1 reverse transcriptase (Human immunodeficiency virus 1) (UniProt Q72547). Nature of the experiment: Binding affinity to HIV1 wild type reverse transcriptase p66/p51 assessed as ratio of catalytic rate constant to Kd for dATP to drug by gel electrophoresis. The procedure, abridged:
(§1)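 Pre-steady-state single-nucleotide incorporation, rapid quench over 10 ms to 30 s. Primer is a 5'-32P-labelled 21-mer annealed to a 31-mer DNA template. Products resolved on 14% acrylamide/8 M urea gels and phosphorimaged. kpol and Kd fitted to a hyperbola.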

Experiment [2] shares this target. As to the kind of experiment: Inhibition of HIV1 wild type reverse transcriptase p66/p51 DNA polymerase activity assessed as formation of terminated DNA products. More on the design: concentration or dose not given beside the values. Particulars: concentration not given here.
The target is the same in experiment [3]. As to the kind of experiment: Binding affinity to wild type reverse transcriptase assessed as ratio of catalytic rate constant to Kd for incorporation of drug to DNA by gel electrophoresis. The procedure, abridged:
as §1

Experiment [4] addresses T1, Human immunodeficiency virus type 1 reverse transcriptase (Human immunodeficiency virus 1, UniProt Q72547). Nature of the experiment: Inhibition of HIV1 wild type reverse transcriptase p66/p51 expressed in Escherichia coli using calf thymus DNA substrate. The procedure, abridged: (§2)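 Recombinant p66/p51 RT, coexpressed with HIV-1 protease in E. coli, affinity-purified and active-site titrated. Reactions used 10 nM RT, 250 µg/ml activated calf thymus DNA and 5 µM each dNTP with [3H]dATP (100 µCi/mmol), run for 15 min across increasing inhibitor. Samples spotted in duplicate on DE81 discs, washed in 0.3 M ammonium formate pH 8.0 and ethanol, then scintillation counted. IC50 averaged from at least three independent experiments.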

Experiment [5] deals with T2, Human immunodeficiency virus type 1 reverse transcriptase (Human immunodeficiency virus 1, UniProt Q72547, K65R). Nature of the experiment: Inhibition of HIV1 reverse transcriptase p66/p51 K65R mutant expressed in Escherichia coli using calf thymus DNA substrate. The procedure, abridged:
as §2

Experiment [6] concerns Human immunodeficiency virus type 1 reverse transcriptase (Human immunodeficiency virus 1), Q72547 [K65R]. As to the kind of experiment: Binding affinity to HIV1 recombinant reverse transcriptase p66/p51 K65R mutant assessed as ratio of catalytic rate constant to Kd for dATP to drug by gel electrophoresis. The procedure, abridged:
as §1

In experiment [7] the target is T2, Human immunodeficiency virus type 1 reverse transcriptase. As to the kind of experiment: Binding affinity to HIV1 recombinant reverse transcriptase p66/p51 K65R mutant expressed in Escherichia coli assessed as incorporation of drug to DNA by gel electrophoresis. The procedure, abridged:
as §1

Experiment [8] relates to Human immunodeficiency virus 1. Nature of the experiment: Inhibition of HIV1 […] reverse transcriptase p66/p51 R72A mutant DNA polymerase activity assessed as formation of terminated DNA products. Particulars: concentration not given here. The procedure, abridged: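 Polymerization rate gel assay with WT or R72A RT (50 nM) and 25 nM 5'-labelled oligo(dA)21 annealed to poly(rU)31, in RT buffer at 37°C. Extension followed over the first seconds with dATP or analogues. Products separated by denaturing gel electrophoresis and autoradiographed.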

For experiment [9], the target named is T1, Human immunodeficiency virus type 1 reverse transcriptase. Nature of the experiment: Binding affinity to HIV1 wild type reverse transcriptase p66/p51 expressed in Escherichia coli assessed as incorporation of drug to DNA by gel electrophoresis. The procedure, abridged:
as §1

Experiment [10] concerns Human immunodeficiency virus 1. Nature of the experiment: Ratio of IC50 for HIV1 reverse transcriptase p66/p51 K65R mutant to IC50 for HIV1 wild type reverse transcriptase. The procedure, abridged:
as §2

Experiment [11] relates to Human immunodeficiency virus type 1 reverse transcriptase (Human immunodeficiency virus 1), Q72547 [K65R]. Nature of the experiment: Binding affinity to HIV1 recombinant reverse transcriptase p66/p51 K65R mutant expressed in Escherichia coli assessed as ratio of catalytic rate constant to Kd for incorporation of drug to DNA by gel electrophoresis. The procedure, abridged: as §1

As a reminder, the inhibition is the relative decrease from the control value, in per cent. The term pIC50 denotes the negative decadic logarithm of the IC50, by convention in mol/L. The pKd is −log10 of the Kd, conventionally taken in molar units. Consider `BP(=O)(COCCn1cnc2c(N)ncnc21)OP(=O)(O)OP(=O)(O)O` (centres undefined), for which the Ratio was 21.7 in experiment [1], 0.3 in [3], 8.8 in [6] and 0.2 in [11]. Besides, the inhibition in [2] turned out to be 69%; in experiment [8] it was 53%. Further, the pIC50 in [4] was 4.77; in experiment [5] it was 4.92. The values for the pKd in [7] and in experiment [9] were 5.15 and 5.19, respectively. In addition, the Ratio IC50 in experiment [10] came out at 0.7.

With `C[C@H](Cn1cnc2c(N)ncnc21)OCP(=O)(O)OP(=O)(O)OP(=O)(O)O`, the Ratio in experiment [1] was found to be 21.9; in [3], 0.3; in experiment [6], 97.8; in experiment [11], 0.02. Further, the inhibition in [2] was determined as 74%; in experiment [8] it was 0.2%. The pIC50 was 4.66 in experiment [4] and 3.77 in experiment [5]. Also, the pKd was 4.74 in [7] and 4.64 in experiment [9]. Moreover, the Ratio IC50 in experiment [10] worked out at 8.

For the compound `BP(=O)(CO[C@H](C)Cn1cnc2c(N)ncnc21)OP(=O)(O)OP(=O)(O)O` (some centres undefined), the Ratio worked out at 9.6 in experiment [1], 0.7 in [3], 10 in experiment [6] and 0.17 in experiment [11]. The inhibition in experiment [2] came out at 74%; in [8], 45%. In addition, the values for the pIC50 in experiment [4] and in [5] were 4.84 and 4.74, respectively. Moreover, the figures for the pKd in experiment [7] and in experiment [9] were 4.46 and 4.48, respectively. In addition, the Ratio IC50 in [10] came to 1.2.

Take `Nc1ncnc2c1ncn2[C@H]1C[C@H](O)[C@@H](COP(=O)(O)OP(=O)(O)OP(=O)(O)O)O1`: the inhibition in [2] turned out to be 75%. The Ratio in experiment [3] was determined as 6.7; in experiment [11] it was 1.7. The negative logarithm of the Kd (pKd) in [7] was 5.16; in experiment [9], 5.12.

As to `Nc1ncnc2c1ncn2CCOCP(=O)(O)OP(=O)(O)OP(=O)(O)O` [ADEFOVIR DIPHOSPHATE], the Ratio is 7.7 in [1], 0.9 in [3], 17.9 in [6] and 0.1 in experiment [11]. Besides, the inhibition in [2] is 72%; in experiment [8], 1.6%. The negative-log IC50 (pIC50) is 5.08 in experiment [4] and 4.28 in experiment [5]. For the same compound, the pKd was 5.11 in [7] and 5.10 in [9]. Besides, the Ratio IC50 in experiment [10] was 6.
